Measured values: ChEMBL document CHEMBL4699424, “New chemical agents based on adamantane-monoterpene conjugates against orthopoxvirus infections” (RSC Med Chem, 2020)
pIC50: −log10 of the molar value.

Tests used:
Vaccinia virus [1] = assay: Antiviral activity against Vaccinia virus; assay type: functional, organism-based; conditions: Orthopoxvirus vaccinia
Vaccinia virus [2] = assay: Antiviral activity against Vaccinia virus Copenhagen infected in African green monkey Vero cells assessed as reduction in cell survival incubated for 4 days by neutral red dye based colorimetric analysis; assay type: functional, organism-based; conditions: Orthopoxvirus vaccinia, 96 h
[3] = Selectivity index, ratio of CC50 for African green monkey Vero cells to IC50 for Vaccinia virus Copenhagen infected in African green monkey Vero cells assessed as reduction in cell survival incubated for 4 days by neutral dye based colorimetric analysis; assay type: toxicity; conditions: read-out: Ratio CC50/IC50
[4] = Cytotoxicity against African green monkey Vero cells assessed as […]; assay type: cell-based; conditions: chlorocebus sabaeus
Outline: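 Uninfected Vero monolayers in DMEM with 2% serum, given 8 three-fold compound dilutions starting at 1, 10 or 100 μg ml–1. Cell viability read by neutral red uptake: dye 1.5 h, washes, lysis, OD. CC50, the concentration causing 50% cell death, calculated from OD values.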

Ectromelia virus = assay: Antiviral activity against Ectromelia virus K-1 infected in African green monkey Vero cells assessed as reduction in cell survival incubated for 4 days by neutral red dye based colorimetric analysis; assay type: functional; conditions: K-1, Vero, 96 h
[5] = Selectivity index, ratio of CC50 for African green monkey Vero cells to IC50 for Ectromelia virus K-1 infected in African green monkey Vero cells assessed as reduction in cell survival incubated for 4 days by neutral dye based colorimetric analysis; assay type: toxicity; conditions: read-out: Ratio CC50/IC50
[6] = Selectivity index, ratio of CC50 for African green monkey Vero cells to IC50 for Cowpox virus Grishak infected in African green monkey Vero cells assessed as reduction in cell survival incubated for 4 days by neutral dye based colorimetric analysis; assay type: toxicity; conditions: read-out: Ratio CC50/IC50
Cowpox virus = assay: Antiviral activity against Cowpox virus Grishak infected in African green monkey Vero cells assessed as reduction in cell survival incubated for 4 days by neutral red dye based colorimetric analysis; assay type: functional, organism-based; conditions: 96 h
Vaccinia virus [7] = assay: Antiviral activity against Vaccinia virus assessed as reduction in viral reproduction at 2 ug/ml after 3 hrs relative to control; assay type: functional, Orthopoxvirus vaccinia; parameters: scale not given: the % may be the effect or the level left; conditions: dose 2 µg/ml
Vaccinia virus [8] = assay: Antiviral activity against Vaccinia virus assessed as reduction in viral reproduction at 2 ug/ml relative to control; assay type: functional, Orthopoxvirus vaccinia; parameters: scale not given: the % may be the effect or the level left; conditions: dose 2 µg/ml

Compound	pIC50 (Vaccinia virus [2])	selectivity ratio at 96 h [3]	CC50 [4]	further results
CC1CCN(CC(=O)N[C@@H]2C[C@H]3CC[C@]2(C)C3(C)C)CC1				pIC50 (Vaccinia virus [1]): 5.60
CC1=CC[C@H](CCNC(=O)C23CC4CC(CC(C4)C2)C3)C1(C)C	5.60	126	317 µM	
CC(C)=CCC/C(C)=C/CNC(=O)C12CC3CC(CC(C3)C1)C2	5.23	3	18.9 µM	
CC(C)=CCCC(C)CC(=O)NC12CC3CC(CC(C3)C1)C2 (centres undefined)	5.51	12	37 µM	
Nc1ccn(C[C@@H](CO)OCP(=O)(O)O)c(=O)n1 [CIDOFOVIR]		12		
CC1(C)[C@H]2CC[C@](C)(C2)[C@H]1NC(=O)C12CC3CC(CC(C3)C1)C2	4.84	22	317 µM	
CC(C)CCCC(C)CCNC(=O)C1C2CC3CC(C2)CC1C3 (centres undefined)	5.55	5	13.7 µM	
CC1(C)[C@H]2CC=C(C(=O)NC34CC5CC(CC(C5)C3)C4)[C@@H]1C2	6.15	11	7.9 µM	
CC1(C)[C@H]2CC[C@]1(C)[C@H](OC(=O)CCN1CCOCC1)C2				pIC50 (Vaccinia virus [1]): 5.46
CC1(C)[C@@H]2CC[C@@]1(CS(=O)(=O)NC1C3CC4CC(C3)CC1C4)C(=O)C2 (some centres undefined)	6.22	160	95.8 µM	
CC(C)=CCC/C(C)=C\CNC(=O)C12CC3CC(CC(C3)C1)C2			12.9 µM	
CC1=CC[C@H](CCNC(=O)C2C3CC4CC(C3)CC2C4)C1(C)C (some centres undefined)	5.59	122	317 µM	
CC1(C)[C@H]2CC=C(C(=O)NC3C4CC5CC(C4)CC3C5)[C@@H]1C2 (some centres undefined)	5.60	325	812 µM	pIC50 (Ectromelia virus): 5.77; selectivity ratio at 96 h [5]: 477; selectivity ratio at 96 h [6]: 113; pIC50 (Cowpox virus): 5.14
C=C(C)[C@@H]1CC=C(CNC(=O)C23CC4CC(CC(C4)C2)C3)CC1	4.91	26	319 µM	
CC1(C)[C@H]2CC=C(CNC(=O)C3C4CC5CC(C4)CC3C5)[C@@H]1C2 (some centres undefined)	5.34	267	1230 µM	pIC50 (Ectromelia virus): 4.90; selectivity ratio at 96 h [5]: 97; selectivity ratio at 96 h [6]: 82; pIC50 (Cowpox virus): 4.82
CC(C)CCCC(C)CCNC(=O)C12CC3CC(CC(C3)C1)C2 (centres undefined)			17.3 µM	
CC(C)=CCC[C@H](C)CCNC(=O)C12CC3CC(CC(C3)C1)C2	5.44	5	18.1 µM	
CC1(C)[C@@H]2CC[C@@]1(CS(=O)(=O)NC13CC4CC(CC(C4)C1)C3)C(=O)C2	5.64	71	164 µM	
CC1(C)[C@H]2CC=C(CCNC(=O)C3C4CC5CC(C4)CC3C5)[C@@H]1C2 (some centres undefined)	5.36	85	372 µM	pIC50 (Ectromelia virus): 5.02; selectivity ratio at 96 h [5]: 39; selectivity ratio at 96 h [6]: 30; pIC50 (Cowpox virus): 4.90
CC1(C)[C@H]2CC=C(CNC(=O)C34CC5CC(CC(C5)C3)C4)[C@@H]1C2	5.77	1120	1910 µM	pIC50 (Ectromelia virus): 5.57; selectivity ratio at 96 h [5]: 707; selectivity ratio at 96 h [6]: 406; pIC50 (Cowpox virus): 5.33
CC(C)=CCCC(C)CC(=O)NC1C2CC3CC(C2)CC1C3 (centres undefined)	4.83	22	330 µM	
O=C1Nc2ccccc2/C1=N\NC(=S)NC1C2CC3CC(C2)CC1C3 (centres undefined)				Activity (Vaccinia virus [7]): 42%
CC1(C)[C@@H]2CC[C@@]1(C)[C@H](NC(=O)C13CC4CC(CC(C4)C1)C3)C2	4.97	30	317 µM	
O=C(NC12CC3CC(CC(C3)C1)C2)C(c1ccccc1)c1ccccc1				Activity (Vaccinia virus [8]): 72%
CC1(C)[C@H]2CC=C(CCNC(=O)C34CC5CC(CC(C5)C3)C4)[C@@H]1C2	5.74	417	750 µM	pIC50 (Ectromelia virus): 5.80; selectivity ratio at 96 h [5]: 469; selectivity ratio at 96 h [6]: 183; pIC50 (Cowpox virus): 5.39
O=C(NN1C(=O)C2C3C=CC(C4CC34)C2C1=O)c1ccc(C(F)(F)F)cc1 (centres undefined)	8.00	128000	1280 µM	
